Screens from PubChem.
Hits are enriched below; roughly 2.9% of the tested compounds scored in any of these assays.
Beta2AR agonist – agonists of human beta-2 adrenergic receptor inducing internalization; P07550; Am2.2-beta2AR cells, FAP receptor internalization, flow cytometry; response, % (no concentration beside the values); actives 0.43% (n = 340,000);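 active = response above a set limit, near 3 SD of response in nonfluorescent compounds, cut at about 42% in these data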
MEKK2 mut-MEK5 – signal of MEK5 binding to mutant human MEKK2 PB1 domain. AID 1530. actives 0.35% (n = 290,000). bead flow cytometry, Alexa488-MEK5 binding to MEKK2 mutant. percent response, % at 10 µM; in the data active = percent response above about 24%, passing the limit was not always enough
ATG4B inhibitor – ATG4B (human) cysteine protease inhibition; Q9Y4P1; ATG4B cleavage of LC3-PLA2, NBD-HPC fluorescence, 1 h; inhibition, % at 8.33 µM; actives 0.51% (n = 340,000); AID 504462; in the data active = inhibition above about 40%
MEKK3 PB1 HTS – modulators (inhibitors or enhancers) of MEK5 binding to human MEKK3 PB1 domain; Q99759; bead-based flow cytometry, Alexa488-MEK5 binding to MEKK3; actives lie on both sides; 0 = blocked by unlabeled MEK5, 100 = vehicle; binding response (% of control), % at 10 µM; actives 1.4% (n = 290,000); AID 1529;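 active = binding response more than 3 SD above or below the average of its plate-row segment, actives on both sides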;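 note: Alexa488 bead fluorescence after subtracting the streptavidin-only scavenger bead signal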
Target sequence (Q99759 whole entry, looked up, the tested form may be a part): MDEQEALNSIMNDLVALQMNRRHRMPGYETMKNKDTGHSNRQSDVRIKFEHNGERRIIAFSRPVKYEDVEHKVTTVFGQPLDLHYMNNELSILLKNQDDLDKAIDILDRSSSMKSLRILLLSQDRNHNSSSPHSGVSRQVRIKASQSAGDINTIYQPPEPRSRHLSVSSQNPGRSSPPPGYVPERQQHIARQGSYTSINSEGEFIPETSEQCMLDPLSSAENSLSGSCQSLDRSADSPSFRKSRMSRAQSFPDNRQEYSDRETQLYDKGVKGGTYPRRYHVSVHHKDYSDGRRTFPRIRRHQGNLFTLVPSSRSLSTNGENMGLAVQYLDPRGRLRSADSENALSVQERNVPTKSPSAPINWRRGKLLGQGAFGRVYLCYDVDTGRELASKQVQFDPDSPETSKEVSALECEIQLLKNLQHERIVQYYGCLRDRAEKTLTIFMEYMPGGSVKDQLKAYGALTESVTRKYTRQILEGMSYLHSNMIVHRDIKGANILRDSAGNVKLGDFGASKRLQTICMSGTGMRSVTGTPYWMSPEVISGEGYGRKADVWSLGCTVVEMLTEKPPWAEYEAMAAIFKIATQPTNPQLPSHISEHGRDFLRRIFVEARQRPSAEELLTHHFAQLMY
Dynein cargo inh – dynein cargo transport inhibition. z-score, hits read low. actives 0.47% (n = 220,000). 3617.4 mouse cells, GR-EGFP nuclear translocation imaging; test concentration mostly 20 µM; stimulated with dexamethasone, 1 µM; stronger effect = lower value;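 active = plate z-score of nuclear minus cytoplasmic receptor signal below a set negative limit, without overly bright fluorescence or cell loss, cut at about -3.5 in these data, passing the limit was not always enough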;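 note: z-score of nuclear minus cytoplasmic ring GR-EGFP intensity difference per well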
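Also added: dexamethasone, 1.0 µM final. Medium: tet-free, stripped-serum medium. Detection: fixed, Hoechst-stained cells imaged at 10x for EGFP. Read-out: nuclear-to-cytoplasmic GR-EGFP distribution per well. Times: induction 48 h, compound 1 h, agonist 30 min.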
MEKK2 WT-MEK5 – raises or lowers MEK5 binding to wildtype human MEKK2 PB1 domain; actives 1.1% (n = 290,000); bead flow cytometry, Alexa488-MEK5 binding to MEKK2 WT; actives lie on both sides; binding response (% of control), % at 10 µM; Q9Y2U5; in the data active = binding response below about 67% or above about 130%
MEKK2wt confirm – raises or lowers MEK5 binding to wildtype human MEKK2, retest; shares compounds with MEKK3 PB1 HTS; bead flow cytometry, Alexa488-MEK5 binding to MEKK2 WT; actives lie on both sides; binding response (% of control), % at 10 µM; actives 2.4% (n = 5,900); in the data active = binding response below about 16% or above about 210%; inactive = in between
MEKK2mut confirm – signal of MEK5 binding to mutant human MEKK2, retest. bead flow cytometry, Alexa488-MEK5 binding to MEKK2 mutant. percent response, % at 10 µM. shares compounds with MEKK3 PB1 HTS. actives 2% (n = 5,900); in the data active = percent response mostly above about 71%, no sharp cut-off; inactive = mostly below about 38%;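 note: higher means compound restores mutant binding toward wildtype level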
MEKK3 confirm – MEKK3-MEK5 PB1 inhibition, single concentration confirmation. binding response (% of control), % at 10 µM. actives 1.8% (n = 5,900). bead flow cytometry, Alexa488-MEK5 binding to MEKK3; stronger effect = lower value. shares compounds with MEKK3 PB1 HTS;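 active = binding response below 72% of control, or above a set upper limit, though filed actives all read lower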;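 note: 100% = DMSO only wells and 0% = binding blocked by excess unlabeled MEK5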
* marks the source's active call; other numbers are inactive results; x = no result shown; [ ] = dose if it differs, or a comment.

SMILES	Beta2AR agonist	MEKK2 mut-MEK5	ATG4B inhibitor	MEKK3 PB1 HTS	Dynein cargo inh	MEKK2 WT-MEK5	MEKK2wt confirm	MEKK2mut confirm	MEKK3 confirm
CC1(c2ccc(OC(F)F)cc2)NC(=O)N(CC(=O)Nc2ccc(S(N)(=O)=O)cc2)C1=O (stereo not drawn)	0.3	-17.0	-12.8	46.0*[inhibitor]	-0.051	49.0	95.0	-5.0	97.0
CCOC(=O)c1c(NC(=O)COc2ncnc3ccccc23)sc(C)c1CC	-12.1	23.0	12.5	103.0	2.31	104.0	x	x	x
CC1(C)C(=O)OC(c2cccn2-c2ccc([N+](=O)[O-])cc2)C(C)(C)C1=O (stereo not drawn)	-2.5	0.0	-7.0	136.0*	-0.479	104.0	103.0	2.0	104.0
CC1=CC(C)(C)n2c(O)c(N=N)c3c(C)c(C)cc1c32	25.5	-26.0	27.1	75.0	-0.17	81.0	x	x	x
Cc1ccc(CNC(=O)Cn2ccc3ccccc3c2=O)o1	1.2	-11.0	1.8	0.0*[inhibitor]	0.228	-3.0*[inhibitor]	98.0	9.0	102.0
CC(=O)N(C)c1ccc(OCC(O)Cn2c(C)nc3ccccc32)cc1 (stereo not drawn)	1.2	1.0	-11.7	135.0*	0.989	115.0	98.0	-2.0	101.0
COc1ccc(-c2cc(Cl)cc3c(=O)c4ccccc4n(C)c23)cc1F	-5.4	-6.0	0.5	94.0	x	66.0*[inhibitor]	75.0	-16.0	96.0
CC(C)NC1(C#N)CCN(Cc2ccccc2)CC1	-8.3	x	2.1	x	x	x	x	x	x
COc1cc(CNC(C)c2ccccc2)cc(Br)c1OCc1ccc(F)cc1 (stereo not drawn)	6.6	23.0	1.9	109.0	x	223.0*	186.0	50.0	113.0
O=C(NCc1nnc(SCC(=O)N2CCOCC2)o1)c1c(F)cccc1F	-3.4	12.0	-2.0	105.0	x	110.0	x	x	x
COCCN(CC(=O)NCc1ccc(F)cc1)C(=O)CCC(=O)Nc1ccccn1	0.1	-10.0	3.9	81.0*[inhibitor]	-0.674	90.0	102.0	-5.0	99.0
O=C(CCC1CCN(C(=O)Cc2c(F)cccc2F)CC1)NC1CC1	2.6	-2.0	2.0	100.0	x	91.0	x	x	x
CCOc1ccccc1N(CC(=O)NC1CCCCC1)S(=O)(=O)c1ccc(C)cc1	2.0	-3.0	4.9	101.0	x	96.0	x	x	x
Cc1cccc(NC(=O)CSc2nc3nc4c(cc3c(=O)n2-c2ccccc2)CCCC4)c1	4.0	0.0	8.3	132.0*	-0.202	104.0	90.0	-3.0	99.0
Cc1nn(Cc2ccccc2)c(C)c1NC(=O)CSc1n[nH]c(C)c1[N+](=O)[O-]	-13.0	0.0	7.0	134.0*	-0.251	100.0	100.0	0.0	100.0
COc1ccc(-c2nn(-c3ccccc3)cc2/C=N/O)cc1OC	11.2	-1.0	-2.0	93.0	x	96.0	x	x	x
Cc1nc2cc(C(=O)NCc3ccc4c(c3)OCO4)ccc2n1-c1ccc(Br)cc1	-0.2	-2.0	-13.6	65.0*[inhibitor]	-0.0643	92.0	98.0	3.0	96.0
S=C(NCCCN1CCOCC1)N1CCN(c2nc(-c3ccc(Cl)cc3)cs2)CC1	12.8	47.0	-21.1	109.0	-1.23	163.0*	169.0	43.0	112.0
Cn1nc(C(F)(F)F)c(-c2ccc(F)cc2)c1NC(=O)c1cccnc1	1.7	28.0	-12.2	128.0*	1.2	118.0	107.0	0.0	103.0
CCc1nnc(NC(=O)CSC(=S)N2CCOCC2)s1	-7.7	6.0	-3.8	106.0	x	112.0	x	x	x
Cc1cc(-c2ccc(Cl)cc2)n2ncnc2n1	-2.3	-39.0	-4.1	50.0*[inhibitor]	0.452	59.0	101.0	-3.0	95.0
Cc1ccc(-c2[nH]c3ccccc3c2SCCNC(=O)c2ccc(S(=O)(=O)N3CCOCC3)cc2)cc1	-3.1	12.0	1.2	112.0	0.19	98.0	x	x	x
O=S1(=O)CC(O)C(Nc2ccc(Cl)cc2)C1 (stereo not drawn)	-4.8	-4.0	4.1	49.0*[inhibitor]	-0.0867	67.0	96.0	-9.0	97.0
COc1ccc(OC)c(CNn2c(-c3cccc(C)c3)nc3ccccc3c2=O)c1	-4.8	-21.0	9.2	1.0*[inhibitor]	0.0933	0.0*[inhibitor]	106.0	3.0	106.0
Cc1cccc(N2CCc3c2nc2ccc(Br)cc2c3N)c1	-1.1	18.0	-0.2	124.0*	-0.708	96.0	121.0	22.0	111.0
SMILES	Beta2AR agonist	MEKK2 mut-MEK5	ATG4B inhibitor	MEKK3 PB1 HTS	Dynein cargo inh	MEKK2 WT-MEK5	MEKK2wt confirm	MEKK2mut confirm	MEKK3 confirm
CC1CN(CCCCOc2ccc(Cl)c3ccccc23)CC(C)O1 (stereo not drawn)	2.2	10.0	-1.9	113.0	x	162.0*	150.0	22.0	105.0
N/C(Cc1ccc([N+](=O)[O-])cc1)=N\OC(=O)c1ccc(Br)cc1	-6.4	1.0	-13.3	132.0*	0.535	109.0	106.0	5.0	105.0
COc1cccc(NC(=O)CSCc2cc(=O)n3nc(C4CC4)sc3n2)c1	3.7	1.0	-8.3	100.0	x	104.0	x	x	x
CN(C)c1ccc(NS(=O)(=O)c2ccc(Cl)cc2)cc1	-1.4	3.0	-8.7	135.0*	1.41	102.0	99.0	-3.0	97.0
CCN(CC)CCN1c2ccccc2Sc2ccc3ccccc3c21	28.2	18.0	0.9	90.0	0.419	136.0*	120.0	9.0	104.0
CC1CC(=O)N(CC(=O)Nc2ccc(Br)cc2)c2ccccc2S1(=O)=O (stereo not drawn)	-4.8	2.0	-7.8	100.0	x	106.0	x	x	x
O=c1oc2ccccc2cc1-c1nc2c(s1)CCc1ccccc1-2	-2.2	-2.0	20.7	92.0	-2.59	63.0*[inhibitor]	72.0	-15.0	99.0
CCN(CC)CCOC(=O)c1ccc(N/C=C(/C#N)c2nc(-c3cccc(OC)c3)cs2)cc1	2.5	-14.0	-5.7	31.0*[inhibitor]	-0.34	93.0	78.0	-38.0	26.0*
COc1ccc(OCC(=O)NNC(=O)c2cccs2)cc1	2.2	1.0	-1.2	97.0	-0.335	103.0	x	x	x
COc1ccccc1NC(=O)CN1C(=O)CSC(C)C1=O (stereo not drawn)	-3.5	0.0	-6.0	79.0	0.304	96.0	x	x	x
Nc1cc(=O)[nH]c(SCC(=O)Nc2nc3ccc([N+](=O)[O-])cc3s2)n1	x	3.0	x	107.0	0.534	108.0	x	x	x
CCN(CC)C(=O)[C@H]1CC(CC(=O)NCCCn2ccnc2)C(=O)N2CCc3c([nH]c4ccc(OC)cc34)[C@]12C (stereo partly drawn)	-11.0	x	x	x	x	x	x	x	x
